Assay results taken from ChEMBL document CHEMBL4049428, “Exploring Derivatives of Quinazoline Alkaloid l-Vasicine as Cap Groups in the Design and Biological Mechanistic Evaluation of Novel Antitumor Histone Deacetylase Inhibitors” (J Med Chem, 2017).
Active and inactive are the calls of the source. The calls are words filed in the database; no cut-off is given here.

Experiments:
Homo sapiens = organism: Homo sapiens; assay: Inhibition of HDAC in human HeLa nuclear extract up to 2 uM using Boc-Lys(Ac)-AMC as substrate measured after 30 mins by fluorometric analysis
A549 = assay: Cytotoxicity against human A549 cells assessed as growth inhibition at 10 uM after 48 hrs by MTT assay; type: functional; conditions: A549, 48 h, read-out: GI
Procedure, shortened: (§1)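 MTT assay, 48 h exposure; adherent lines seeded 12 h and suspension lines 4 h before compound. Media: RPMI-1640/10% FCS (THP-1, HL-60, Colo-205, Caco-2, A549), DMEM/10% FCS (A549, MIAPaCa-2, MCF-7). MTT 4 h, formazan dissolved in DMSO, absorbance 570 nm. Mean ± S.D of three experiments in triplicate; SAHA 5 µM reference.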

Caco-2 = assay: Cytotoxicity against human Caco2 cells assessed as growth inhibition at 10 uM after 48 hrs by MTT assay; type: functional; conditions: Caco-2, 48 h, read-out: GI; procedure, shortened: as §1
COLO 205 = assay: Cytotoxicity against human COLO205 cells assessed as growth inhibition at 10 uM after 48 hrs by MTT assay; type: functional; conditions: COLO 205, 48 h, read-out: GI; procedure, shortened: as §1
MOLT-4 [1] = assay: Cytotoxicity against human MOLT4 cells assessed as growth inhibition at 10 uM after 48 hrs by MTT assay; type: functional; conditions: MOLT-4, 48 h, read-out: GI
MIA PaCa-2 [2] = assay: Cytotoxicity against human MIAPaCa2 cells assessed as growth inhibition at 10 uM after 48 hrs by MTT assay; type: functional; conditions: MIA PaCa-2, 48 h, read-out: GI; procedure, shortened: as §1
MCF7 = assay: Cytotoxicity against human MCF7 cells assessed as growth inhibition at 10 uM after 48 hrs by MTT assay; type: functional; conditions: MCF7, 48 h, read-out: GI; procedure, shortened: as §1
HL-60 [3] = assay: Cytotoxicity against human HL60 cells assessed as growth inhibition at 10 uM after 48 hrs by MTT assay; type: functional; conditions: HL-60, 48 h, read-out: GI; procedure, shortened: as §1
THP-1 = assay: Cytotoxicity against human THP1 cells assessed as growth inhibition at 10 uM after 48 hrs by MTT assay; type: functional; conditions: THP-1, 48 h, read-out: GI; procedure, shortened: as §1
PC-3 = assay: Cytotoxicity against human PC3 cells assessed as growth inhibition at 10 uM after 48 hrs by MTT assay; type: functional; conditions: PC-3, 48 h, read-out: GI
HL-60 [4] = assay: Induction of mitochondrial membrane potential loss in human HL60 cells assessed as intact mitochondrial membrane potential at 1 uM measured after 48 hrs by Rh123 dye-based flow cytometric analysis (reference value: 91.3%); type: functional
Procedure, shortened: (§2)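 Cells seeded in 6-well plates 2-4 h, then 48 h with compound; Rh-123 1 µM added for the final half hour; cells centrifuged, washed twice in PBS, resuspended in PBS, and Ψm loss quantified by flow cytometry as percentage of cells.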

HL-60 [5] = assay: Induction of mitochondrial membrane potential loss in human HL60 cells at 1 uM measured after 48 hrs by Rh123 dye-based flow cytometric analysis (reference value: 5.6%); type: functional; procedure, shortened: as §2
MOLT-4 [6] = assay: Induction of mitochondrial membrane potential loss in human MOLT4 cells assessed as intact mitochondrial membrane potential at 1 uM measured after 48 hrs by Rh123 dye-based flow cytometric analysis (reference value: 90.4%); type: functional; procedure, shortened: as §2
P388 [7] = assay: Antitumor activity against mouse P388 cells implanted in CDF1 mouse assessed as increase in median survival time at 50 mg/kg, ip administered for 9 consecutive days; type: functional
Procedure, shortened: (§3)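 P388 leukemia cells were harvested from 6–7-day-old ascites grown in the peritoneum of female DBA/2 mice. Female CDF1 mice (18–23 g) received 5×10^5 cells i.p. on day 0. Next day they were randomized into groups of 7 and dosed i.p. daily for 9 consecutive days; controls got 0.2 ml normal saline. Mortality was followed to day 18, with median survival time and %T/C calculated.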

MOLT-4 [8] = assay: Induction of mitochondrial membrane potential loss in human MOLT4 cells at 1 uM measured after 48 hrs by Rh123 dye-based flow cytometric analysis (reference value: 9.6%); type: functional; procedure, shortened: as §2
MIA PaCa-2 [9] = assay: Cytotoxicity against human MIAPaCa2 cells assessed as growth inhibition after 48 hrs by MTT assay; type: functional, cell-based; conditions: MIA PaCa-2, 48 h; procedure, shortened: as §1
P388 [10] = assay: Antitumor activity against mouse P388 cells implanted in CDF1 mouse assessed as increase in median survival time at 20 mg/kg, ip administered for 9 consecutive days; type: functional, organism-based; procedure, shortened: as §3

O=C(CCCC(=O)N[C@@H]1CCN(Cc2ccccc2)C1)NO
inhibition (Homo sapiens): inactive

O=C(CCCC(=O)N[C@H]1CCN(Cc2ccccc2)C1)NO
inhibition (Homo sapiens): inactive

O=C(CCCCC(=O)N[C@H]1CCN(Cc2ccccc2)C1)NO
inhibition (Homo sapiens): inactive

O=C(CCCCC(=O)N[C@@H]1CCN(Cc2ccccc2)C1)NO
inhibition (Homo sapiens): inactive

O=C(CCCCC(=O)Nc1ccccc1CN1CC[C@H](O)C1)NO
inhibition of growth at 10 µM (A549): 19% | inhibition of growth at 10 µM (Caco-2): 31% | inhibition of growth at 10 µM (COLO 205): 22% | inhibition of growth at 10 µM (MOLT-4 [1]): 38% | inhibition of growth at 10 µM (MIA PaCa-2 [2]): 12% | inhibition of growth at 10 µM (MCF7): 26% | inhibition of growth at 10 µM (HL-60 [3]): 29% | inhibition of growth at 10 µM (THP-1): 37% | inhibition of growth at 10 µM (PC-3): 15% | inhibition (Homo sapiens): Active

O=C(CCCCCCC(=O)Nc1ccccc1)NO [VORINOSTAT]
Activity (HL-60 [4]): 75.6% | Activity (HL-60 [5]): 12.9% | Activity (MOLT-4 [6]): 71.6% | Activity (P388 [7]): Active | Activity (MOLT-4 [8]): 28.4% | IC50 (MIA PaCa-2 [9]): 2.2 µM

O=c1[nH]cc(F)c(=O)[nH]1
Activity (P388 [10]): Active

O=C(CCCC(=O)Nc1ccccc1CN1CC[C@H](O)C1)NO
inhibition of growth at 10 µM (A549): 5% | inhibition of growth at 10 µM (Caco-2): 1% | inhibition of growth at 10 µM (COLO 205): 26% | inhibition of growth at 10 µM (MOLT-4 [1]): 27% | inhibition of growth at 10 µM (MIA PaCa-2 [2]): 4% | inhibition of growth at 10 µM (MCF7): 5% | inhibition of growth at 10 µM (HL-60 [3]): 3% | inhibition of growth at 10 µM (THP-1): 3% | inhibition of growth at 10 µM (PC-3): 2% | inhibition (Homo sapiens): Active

O=C(CCCCCCC(=O)N[C@@H]1CCN(Cc2ccccc2)C1)NO
inhibition (Homo sapiens): inactive

O=C(CCCCCCCC(=O)N[C@@H]1CCN(Cc2ccccc2)C1)NO
inhibition (Homo sapiens): inactive

O=C(CCCCCCC(=O)N[C@H]1CCN(Cc2ccccc2)C1)NO
inhibition (Homo sapiens): inactive

O=C(CCCCCCCC(=O)Nc1ccccc1CN1CC[C@H](O)C1)NO
inhibition of growth at 10 µM (A549): 5% | inhibition of growth at 10 µM (Caco-2): 5% | inhibition of growth at 10 µM (COLO 205): 7% | inhibition of growth at 10 µM (MOLT-4 [1]): 30% | inhibition of growth at 10 µM (MIA PaCa-2 [2]): 2% | inhibition of growth at 10 µM (MCF7): 3% | inhibition of growth at 10 µM (HL-60 [3]): 6% | inhibition of growth at 10 µM (THP-1): 17% | inhibition of growth at 10 µM (PC-3): 12% | inhibition (Homo sapiens): Active

O=C(CCCCCCCC(=O)N[C@H]1CCN(Cc2ccccc2)C1)NO
inhibition (Homo sapiens): inactive
